Test results from ChEMBL document CHEMBL4118046, “Chemistry of Renieramycins. 17. A New Generation of Renieramycins: Hydroquinone 5-O-Monoester Analogues of Renieramycin M as Potential Cytotoxic Agents against Non-Small-Cell Lung Cancer Cells” (J Nat Prod, 2017).

Key:
NCI-H460 = assay: Cytotoxicity against human NCI-H460 cells after 72 hrs by MTT assay; format: functional, cell-based; conditions: NCI-H460, 72 h
Summary of the method: (§1)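 Metastatic human NSCLC lines H292 and H460, obtained from ATCC, were tested for viability by MTT assay following a previously published protocol. Cisplatin and doxorubicin served as positive controls. IC50 values are reported.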

NCI-H292 = assay: Cytotoxicity against human NCI-H292 cells after 72 hrs by MTT assay; format: functional, cell-based; conditions: NCI-H292, 72 h; summary of the method: as §1

Row | Structure (SMILES) | IC50 (NCI-H460) [µM] | IC50 (NCI-H292) [µM]
1 | COC1=C(C)C(=O)C2=C(C1=O)[C@@H]1[C@@H]3CC4=C(C(=O)C(OC)=C(C)C4=O)[C@H](CO)N3[C@@H](C#N)[C@@H](C2)N1C | 0.164 | 0.217
2 | C/C=C(/C)C(=O)OC[C@H]1c2c(O)c(OC)c(C)c(OC(=O)/C=C/c3ccc(F)cc3)c2C[C@H]2[C@H]3C4=C(C[C@H]([C@H](C#N)N12)N3C)C(=O)C(C)=C(OC)C4=O | 0.017 | 0.063
3 | C/C=C(/C)C(=O)OC[C@H]1c2c(O)c(OC)c(C)c(OC=O)c2C[C@H]2[C@H]3C4=C(C[C@H]([C@H](C#N)N12)N3C)C(=O)C(C)=C(OC)C4=O | 0.0097 | 0.012
4 | C/C=C(/C)C(=O)OC[C@H]1c2c(O)c(OC)c(C)c(OC(=O)/C=C/c3cccnc3)c2C[C@H]2[C@H]3C4=C(C[C@H]([C@H](C#N)N12)N3C)C(=O)C(C)=C(OC)C4=O | 0.052 | 0.057
5 | C/C=C(/C)C(=O)OC[C@H]1c2c(O)c(OC)c(C)c(O)c2C[C@H]2[C@H]3c4c(O)c(OC)c(C)c(O)c4C[C@H]([C@H](C#N)N12)N3C | 0.0011 | 0.0017
6 | C/C=C(/C)C(=O)OC[C@H]1c2c(O)c(OC)c(C)c(OC(=O)CCC)c2C[C@H]2[C@H]3C4=C(C[C@H]([C@H](C#N)N12)N3C)C(=O)C(C)=C(OC)C4=O | 0.0056 | 0.0067
7 | C/C=C(/C)C(=O)OC[C@H]1c2c(O)c(OC)c(C)c(OC(=O)c3ccc(Br)cc3)c2C[C@H]2[C@H]3C4=C(C[C@H]([C@H](C#N)N12)N3C)C(=O)C(C)=C(OC)C4=O | 0.014 | 0.021
8 | C/C=C(/C)C(=O)OC[C@H]1c2c(O)c(OC)c(C)c(OC(=O)c3ccc4ncccc4c3)c2C[C@H]2[C@H]3C4=C(C[C@H]([C@H](C#N)N12)N3C)C(=O)C(C)=C(OC)C4=O | 0.045 | 0.054
9 | C/C=C(/C)C(=O)OC[C@H]1c2c(O)c(OC)c(C)c(OC(=O)CNC(=O)OC(C)(C)C)c2C[C@H]2[C@H]3C4=C(C[C@H]([C@H](C#N)N12)N3C)C(=O)C(C)=C(OC)C4=O | 0.006 | 0.01
10 | C/C=C(/C)C(=O)OC[C@H]1c2c(O)c(OC)c(C)c(OC(=O)/C=C/c3ccccc3)c2C[C@H]2[C@H]3C4=C(C[C@H]([C@H](C#N)N12)N3C)C(=O)C(C)=C(OC)C4=O | 0.011 | 0.012
11 | C/C=C(/C)C(=O)OC[C@H]1c2c(O)c(OC)c(C)c(OC(=O)c3cccnc3)c2C[C@H]2[C@H]3C4=C(C[C@H]([C@H](C#N)N12)N3C)C(=O)C(C)=C(OC)C4=O | 0.02 | 0.059
12 | C/C=C(/C)C(=O)OC[C@H]1c2c(c(O)c(C)c3c2OCO3)C[C@H]2[C@H]3C4=C(C[C@H]([C@H](C#N)N12)N3C)C(=O)C(C)=C(OC)C4=O | 0.036 | 0.061
13 | C/C=C(/C)C(=O)OC[C@H]1c2c(c(OC(C)=O)c(C)c(OC)c2OC(C)=O)C[C@H]2[C@H]3C4=C(C[C@H]([C@H](C#N)N12)N3C)C(=O)C(C)=C(OC)C4=O | 0.025 | 0.028
14 | C/C=C(/C)C(=O)OC[C@H]1c2c(O)c(OC)c(C)c(OC(=O)[C@H](C)NC(=O)OC(C)(C)C)c2C[C@H]2[C@H]3C4=C(C[C@H]([C@H](C#N)N12)N3C)C(=O)C(C)=C(OC)C4=O | 0.016 | 0.024
15 | C/C=C(/C)C(=O)OC[C@H]1c2c(O)c(OC)c(C)c(OC(=O)CCCC)c2C[C@H]2[C@H]3C4=C(C[C@H]([C@H](C#N)N12)N3C)C(=O)C(C)=C(OC)C4=O | 0.026 | 0.036
16 | C/C=C(/C)C(=O)OC[C@H]1c2c(O)c(OC)c(C)c(OC(=O)c3cnc4ccccc4c3)c2C[C@H]2[C@H]3C4=C(C[C@H]([C@H](C#N)N12)N3C)C(=O)C(C)=C(OC)C4=O | 0.022 | 0.111
17 | C/C=C(/C)C(=O)OC[C@H]1c2c(O)c(OC)c(C)c(OC(=O)OC)c2C[C@H]2[C@H]3C4=C(C[C@H]([C@H](C#N)N12)N3C)C(=O)C(C)=C(OC)C4=O | 0.014 | 0.011
18 | C/C=C(/C)C(=O)OC[C@H]1c2c(O)c(OC)c(C)c(OC(=O)c3ccc(-c4ccccc4)cc3)c2C[C@H]2[C@H]3C4=C(C[C@H]([C@H](C#N)N12)N3C)C(=O)C(C)=C(OC)C4=O | 0.054 | 0.071
19 | COc1cc2c(cc1O)CCN[C@]21CS[C@@H]2c3c(OC(C)=O)c(C)c4c(c3[C@H](COC1=O)N1[C@@H]2[C@H]2c3c(cc(C)c(OC)c3O)C[C@H]([C@@H]1C#N)N2C)OCO4 | 0.0012 | 0.0016
20 | C/C=C(/C)C(=O)OC[C@H]1c2c(O)c(OC)c(C)c(OC(=O)c3ccncc3)c2C[C@H]2[C@H]3C4=C(C[C@H]([C@H](C#N)N12)N3C)C(=O)C(C)=C(OC)C4=O | 0.011 | 0.02
21 | C/C=C(/C)C(=O)OC[C@H]1c2c(O)c(OC)c(C)c(OC(=O)CC)c2C[C@H]2[C@H]3C4=C(C[C@H]([C@H](C#N)N12)N3C)C(=O)C(C)=C(OC)C4=O | 0.0051 | 0.0023
22 | C/C=C(/C)C(=O)OC[C@H]1c2c(O)c(OC)c(C)c(OC(C)=O)c2C[C@H]2[C@H]3C4=C(C[C@H]([C@H](C#N)N12)N3C)C(=O)C(C)=C(OC)C4=O | 0.0036 | 0.003
23 | C/C=C(/C)C(=O)OC[C@H]1c2c(O)c(OC)c(C)c(OC(=O)CCCCC)c2C[C@H]2[C@H]3C4=C(C[C@H]([C@H](C#N)N12)N3C)C(=O)C(C)=C(OC)C4=O | 0.015 | 0.016
24 | C/C=C(/C)C(=O)OC[C@H]1c2c(O)c(OC)c(C)c(OC(=O)c3ccccn3)c2C[C@H]2[C@H]3C4=C(C[C@H]([C@H](C#N)N12)N3C)C(=O)C(C)=C(OC)C4=O | 0.026 | 0.103
25 | COc1cccc2c1C(=O)c1c(O)c3c(c(O)c1C2=O)C[C@@](O)(C(=O)CO)C[C@@H]3O[C@H]1C[C@H](N)[C@H](O)[C@H](C)O1 [DOXORUBICIN] | 0.034 | 0.351
26 | C/C=C(/C)C(=O)OC[C@H]1C2=C(C[C@H]3[C@H]4C5=C(C[C@@H]([C@H](C#N)N13)N4C)C(=O)C(C)=C(OC)C5=O)C(=O)C(C)=C(OC)C2=O [RENIERAMYCIN M] | 0.0065 | 0.024
